# High-throughput results: PubChem BioAssay, Broad Institute
# Rows were chosen to be rich in hits. Some 2% of all compounds tested hit in one or more screens of this group.
# Xi reactivation: activators of X-chromosome reactivation in mouse fibroblasts | XiGFP mouse fibroblasts, % GFP-positive cells imaging, 3 d; cells co-treated with 5-aza-dC sensitizer; scaled so ellipticine positive control = 100% | activation, % at 7.58 µM | actives 0.055% (n = 360,000) | AID 743238;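 active = mean normalized replicate activation at least 10% and every replicate at or above 10%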;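 also: 0% = median of on-plate neutral control wells and 100% = ellipticine 6 µM median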
#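 Assay system: SV40-immortalized XiGFP fibroblast cells, line 68-5-11; buffer or medium: DMEM plus 5-aza-dC sensitizer; compound: one concentration, pinned; timing: compounds 3 days, fix/stain 15 min at room temperature; benchmarks: positive control ellipticine, 6 µM final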
# RAD52 anneal inh: RAD52 (human) annealing inhibition; inhibition, % at 18.7 µM; recombinant RAD52 DNA annealing, FRET fluorescence; P43351; actives 0.46% (n = 360,000);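 active = every replicate showing at least 50% inhibition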
# rRNA inh HTS: inhibitors of bacterial rRNA selective over humanized ribosomes | GFP signal change (wild-type ribosome), % (concentration not given with the values) | E. coli WT GFP vs humanized-ribosome RFP mutants, fluorescence, 24 h; hits give low values; DMSO median 0, no signal -100 | actives 1.6% (n = 350,000);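 active = significant combined selectivity score with lowered wild-type GFP, culture density cut under 30%, mutant RFP and density less affected; inactive = any of these conditions unmet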
# RAD54 branch: blocks human RAD54 Holliday junction branch migration; actives 0.14% (n = 360,000); Q92698; inhibition, % at 10.4 µM; FAM/BHQ fluorescence;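 active = mean normalized replicate activity at least 40 and at least half of replicates scoring 40 or more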;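 also: 0% = median of neutral control wells and 100% = median of positive control wells; inhibitors cause a drop in the FAM fluorescence signal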
# Target sequence (Q92698 whole entry, looked up): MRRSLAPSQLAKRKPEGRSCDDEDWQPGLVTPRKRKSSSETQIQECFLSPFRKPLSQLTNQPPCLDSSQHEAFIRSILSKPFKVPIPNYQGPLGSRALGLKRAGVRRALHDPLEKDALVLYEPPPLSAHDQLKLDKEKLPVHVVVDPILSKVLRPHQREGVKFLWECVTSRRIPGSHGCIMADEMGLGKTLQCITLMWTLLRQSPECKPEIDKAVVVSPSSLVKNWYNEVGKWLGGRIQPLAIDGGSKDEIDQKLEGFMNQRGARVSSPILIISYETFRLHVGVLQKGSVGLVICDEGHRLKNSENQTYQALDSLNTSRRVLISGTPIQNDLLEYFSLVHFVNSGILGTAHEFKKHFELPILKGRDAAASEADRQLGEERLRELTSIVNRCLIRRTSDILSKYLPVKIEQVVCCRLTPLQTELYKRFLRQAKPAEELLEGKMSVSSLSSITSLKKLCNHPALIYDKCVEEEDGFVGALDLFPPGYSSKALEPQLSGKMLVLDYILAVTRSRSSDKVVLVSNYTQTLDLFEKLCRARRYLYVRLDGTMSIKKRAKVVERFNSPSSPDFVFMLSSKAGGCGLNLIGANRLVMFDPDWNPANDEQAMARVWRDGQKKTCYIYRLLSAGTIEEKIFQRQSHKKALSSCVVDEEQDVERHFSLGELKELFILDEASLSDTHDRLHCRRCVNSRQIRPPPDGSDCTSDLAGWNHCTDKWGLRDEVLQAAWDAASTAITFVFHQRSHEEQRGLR
# PglD DTNB: blocks C. jejuni PglD acetyltransferase activity | actives 0.098% (n = 360,000) | AID 602405 | inhibition, % at 12.5 µM | purified PglD enzyme, DTNB colorimetric CoA detection; in the data active = inhibition above about 16%, passing the limit was not always enough
# E-sel inducer: induces E-selectin expression in human endothelial cells; P16581; HUVEC E-selectin immunofluorescence imaging; normalized: neutral wells 0, TNF-alpha wells 100; activation, % at 7.58 µM; actives 0.37% (n = 260,000);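 active = mean E-selectin-positive cell signal at least 10% of the positive control, reached in at least 60% of replicates, without over 20% cell loss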
#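 Assay system: HUVEC primary endothelial cells. Input: 3,000 HUVEC seeded per well. Doses: one compound dose added by pin transfer. Read-out basis: % PE-positive cells. Benchmarks: TNF-alpha high, DMSO low. Detection: immunofluorescence imaging. Buffer or medium: EGM-2, gelatin.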
# * = called active by the depositor; . = no result given.
SMILES,Xi reactivation,RAD52 anneal inh,rRNA inh HTS,RAD54 branch,PglD DTNB,E-sel inducer
CC(=O)Nc1ccc2c(c1)CC(=O)N(C)C[C@@H](C)[C@H](CN(C)C(C)=O)O2,0.2,.,1.0,.,.,.
CCN1CCN(c2cc(C)c3cc(NC(=S)N4CCN(c5ccccc5)CC4)ccc3n2)CC1,0.0,-13.9,5.9,7.9,-1.3,0.0
O=C(C[C@H]1C=C[C@@H](NC(=O)Nc2cccc(F)c2)[C@H](CO)O1)NCC1CCCCC1,0.5,4.6,-8.9,-0.8,1.9,-0.3
O=C(N[C@H]1CC[C@@H](CCNS(=O)(=O)c2cccc(Cl)c2)O[C@H]1CO)c1ccccc1,0.1,-2.0,-6.1,-0.3,-1.4,-2.3
O=C(C[C@H]1CC[C@@H]2[C@H](COC[C@H](O)CN2C(=O)c2ccc(F)cc2)O1)NC1Cc2ccccc2C1,0.5,1.7,-5.3,-6.7,2.6,-0.2
O/N=C/c1ccc2cccc(OCc3ccccc3)c2n1,0.0,-17.2,-28.6*,1.2,-8.5,-0.5
O=C1CNC[C@@H]2[C@@H](c3ccc(C4=CCCC4)cc3)[C@@H](CO)N12,0.0,-15.2,1.5,.,.,-0.1
COc1ccc(NC(=O)Cc2ccc(C)cc2)cc1S(=O)(=O)N1CCCCC1,0.3,-15.9,-15.6,-4.3,0.5,4.7
CCCNC(=O)N1CC2(C1)CN(C(=O)CC1CC1)[C@@H](CO)c1c2c2ccc(OC)cc2n1C,0.3,12.0,-1.0,.,.,0.2
Cc1ccc(NC(=O)C[n+]2cc(-c3ccc(C)cc3)n3c2CCC3)cc1,0.0,-7.1,.,14.4,-1.8,0.4
COc1ccc(NC(=O)Nc2ccc3c(c2)C(=O)N([C@@H](C)CO)C[C@@H](C)[C@H](CN(C)Cc2ccc(C(F)(F)F)cc2)OCCCC[C@@H](C)O3)cc1,0.1,-15.2,-1.6,-3.5,-0.5,0.3
Cc1ccc(C(=O)c2oc3ccccc3c2NC(=O)c2cc(-c3ccccc3O)n[nH]2)cc1,23.3*,.,.,.,.,.
Cc1cc(C(=O)CN2C(=O)C(=O)N(Cc3ccccc3)C2=O)c(C)n1Cc1ccccc1,-0.6,-7.9,1.6,4.3,-3.7,1.0
CC(C)=C(C)c1cc2nc(NCCCN(C)C)n(C)c(=O)c2s1,0.2,7.6,0.7,7.2,1.5,1.7
Cc1ccc(-c2c[n+](CC(=O)Nc3ccc(C)cc3C)c3n2CCC3)cc1,0.1,-10.6,-33.1*,-2.0,0.0,0.2
CC1CCc2nc3ccc(S(=O)(=O)N4CCC(C(=O)NC5CCCC5)CC4)cc3c(C(=O)O)c2C1 (stereo unspecified),0.1,-35.8,18.1,-26.2,0.6,93.4*
O=C(C[C@H]1CC[C@@H]2[C@H](COC[C@@H](O)CN2Cc2cccc(F)c2)O1)NCc1cccc(F)c1,0.2,7.6,-3.6,3.5,-3.4,0.0
COc1cccc(-c2nc(N3CCCCC3C)c3ccccc3n2)c1O (stereo unspecified),.,.,.,4.8,-7.5,.
COC(=O)c1ccccc1NCc1cc(=O)oc2cc(O)c(O)cc12,0.0,-18.4,-21.9*,7.4,0.4,1.3
N#Cc1cccc(-c2ccc3c(c2)[C@H]2[C@H](CCN2C(=O)c2ccccc2F)[C@H](CO)N3)c1,0.1,.,-25.5*,-9.9,-2.2,0.2
CCC(=O)N1CC2(CN(Cc3ccc(F)cc3)C2)c2c(n(C)c3cc(OC)ccc23)[C@@H]1CO,0.0,14.0,-4.2,.,.,0.0
O=C(CCc1ccccc1)N/N=C/c1cc(Br)ccc1O,0.0,-6.7,-15.6*,.,.,.
C[C@@H]1CN([C@H](C)CO)C(=O)c2cccc(NC(=O)CCCCCC(=O)Nc3ccccc3N)c2O[C@@H]1CN(C)S(=O)(=O)c1cn(C)cn1,-1.2,-0.1,1.1,.,.,391.2*
Cc1noc(C)c1S(=O)(=O)N(C)C[C@@H]1Oc2ccc(NC(=O)Nc3ccc4c(c3)OCO4)cc2CC(=O)N([C@H](C)CO)C[C@H]1C,0.0,-6.9,-2.6,-1.8,0.7,-13.1
O=C1/C(=C/c2cccs2)COc2ccccc21,-0.1,-10.2,-41.2,.,.,.
